What was measured:
Format in all cases: functional
Rattus norvegicus [1] = assay: Percent increase in nonesterified fatty acids in obese Zucker rats after 2 weeks of treatment at a dose of 3 mg/kg/day
Summary of the method: (§1)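 Female Zucker fatty rats [Crl:(Zuc)-faBR], 10–12 weeks, 400–500 g, acclimated 7 days on chow. Compound or vehicle (20% EtOH/80% PEG-200) given by daily oral gavage for 2 weeks, 0–100 mg/kg/day. After a 6 h fast, blood was taken before dosing, at 1 wk and at 2 wk. Serum lipids, NEFA and insulin (ELISA) were measured; glucose by glucometer. HDL/non-HDL-C came from Superose 6 gel-filtration profiles. Values are % change from pretreatment, mean ± SEM.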

Rattus norvegicus [2] = assay: Percent increase in nonesterified fatty acids in obese Zucker rats after 2 weeks of treatment at a dose of 0 mg/kg/day; summary of the method: as §1
Rattus norvegicus [3] = assay: Percent increase in non-HDL-cholesterol in obese Zucker rats after 2 weeks of treatment at a dose of 10 mg/kg/day; summary of the method: as §1
Rattus norvegicus [4] = assay: Percent decrease in glucose in obese Zucker rats after 1 week of treatment at a dose of 100 mg/kg/day; design: scale not given: the % may be the effect or the level left; summary of the method: as §1
Rattus norvegicus [5] = assay: Amount of nonesterified fatty acids in obese Zucker rats after 2 weeks of treatment at a dose of 100 mg/kg/day
Summary of the method: (§2)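 Female Zucker fatty rats [Crl:(Zuc)-faBR], 10–12 weeks old (400–500 g), dosed once daily by oral gavage in 20% EtOH/80% PEG-200 for up to 14 days. After a 6-h fast, serum was taken pre-dose, at day 7 (orbital venous plexus, O2/CO2 anaesthesia) and at day 14 (cardiac puncture), stored at −80 °C, and assayed on a Hitachi 912 automatic analyzer. Mean ± SEM.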

Rattus norvegicus [6] = assay: Percent decrease in insulin in obese Zucker rats after 2 weeks of treatment at a dose of 0 mg/kg/day; design: scale not given: the % may be the effect or the level left; summary of the method: as §1
Rattus norvegicus [7] = assay: Amount of nonesterified fatty acids in obese Zucker rats after 1 week of treatment at a dose of 10 mg/kg/day; summary of the method: as §2
Rattus norvegicus [8] = assay: Percent increase in HDL-cholesterol in obese Zucker rats after 2 weeks of treatment at a dose of 100 mg/kg/day; summary of the method: as §1

Work on `CC(C)(CO)CCCCC(=O)CCCCC(C)(C)CO` yielded an Activity (Rattus norvegicus [1]) of 45% and an Activity (Rattus norvegicus [2]) of 33%.
`CC(C)(CCCCCC(=O)CCCCCC(C)(C)C(=O)O)C(=O)O` was tested, and the Activity (Rattus norvegicus [3]) was 55% and the Activity (Rattus norvegicus [4]) was -21%.
Compound `CC(C)(CCCCC(=O)CCCCC(C)(C)C(=O)O)C(=O)O` has an Activity (Rattus norvegicus [5]) of 0.66 mg/dL, an Activity (Rattus norvegicus [6]) of -31% and an Activity (Rattus norvegicus [7]) of 0.92 mg/dL. The Activity (Rattus norvegicus [8]) was 79%.

Source: ChEMBL document CHEMBL1137992, “Long hydrocarbon chain keto diols and diacids that favorably alter lipid disorders in vivo” (J Med Chem, 2004)
